Compounds with a hit are over-represented: about 2% of the library has one in this group of screens.
PAD4 inh – human PAD4 inhibitors, primary screen, biochemical, fluorescence polarization, 1536-well format. Protein-arginine deiminase type-4 (Homo sapiens), Q9UM07. recombinant PAD4, RCA probe fluorescence polarization. inhibition, % at 6.36 µM. 0.41% of 330,000 active. AID 485272, 2010;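 active = percent inhibition above a cutoff equal to the mean of all tested compounds plus 3 SD, cut at about 15% in these data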
GSTO1 inh – inhibitors of recombinant GSTO1, primary screen, counter-screen for RBBP9 inhibitor project, biochemical, fluorescence polarization | activity-based probe fluorescence polarization | inhibition, % at 5.96 µM | 1.1% of 300,000 active;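 active = inhibition above the campaign mean inhibition plus 3 SD, cut at about 35% in these data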
Fh CTSL1 inh – Fasciola hepatica cathepsin L1 inhibitors, primary screen, counter-screen for PFM18AAP inhibitor project, biochemical, QFRET, fluorogenic peptide substrate; recombinant F. hepatica cathepsin L1, Z-Leu-Arg-MCA fluorescence; 0.49% of 300,000 active; inhibition, % at 5.96 µM;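 active = inhibition above the mean of all tested compounds plus 3 SD, set per screening campaign, cut at about 17% in these data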
PP5 primary – PP5 phosphatase inhibitors, primary screen, biochemical, fluorescence. Serine/threonine-protein phosphatase 5 (Homo sapiens), P53041. purified PP5c, OMFP substrate fluorescence. inhibition, % at 6.7 µM. 0.18% of 320,000 active. AID 1987, 2009;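 active = inhibition above the campaign's mean inhibition across all tested compounds plus 3 SD, cut at about 9.5% in these data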
Target sequence (P53041 whole entry, looked up): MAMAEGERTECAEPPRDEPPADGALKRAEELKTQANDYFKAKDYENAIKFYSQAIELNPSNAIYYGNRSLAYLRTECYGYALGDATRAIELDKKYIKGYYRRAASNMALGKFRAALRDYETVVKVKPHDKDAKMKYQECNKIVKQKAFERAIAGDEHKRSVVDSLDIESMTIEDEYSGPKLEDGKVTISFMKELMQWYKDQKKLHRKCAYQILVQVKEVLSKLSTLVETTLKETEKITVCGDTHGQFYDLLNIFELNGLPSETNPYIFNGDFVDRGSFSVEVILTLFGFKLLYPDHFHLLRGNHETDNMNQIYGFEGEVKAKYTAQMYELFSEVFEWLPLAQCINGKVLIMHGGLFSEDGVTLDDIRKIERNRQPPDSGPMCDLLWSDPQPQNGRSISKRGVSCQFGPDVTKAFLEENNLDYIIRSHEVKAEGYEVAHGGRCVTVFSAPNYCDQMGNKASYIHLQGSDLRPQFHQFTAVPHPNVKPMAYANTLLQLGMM
Apaf1 inhib – inhibitors of human Apaf-1 apoptosome, primary screen, biochemical, DEVD-Rh110 fluorescence, uHTS | reconstituted apoptosome caspase-3 activity | inhibition, % at 20 µM | 0.71% of 330,000 active | AID 489030, 2010; active = inhibition of at least 40% at 20 µM
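System – cell-free apoptosome with Apaf-1, procaspase-3 and caspase-9 · Buffer or medium – pH 7.5 Hepes buffer with CHAPS, BSA, DTT · Also added – cytochrome c with DEVD-Rh110 · Times – 30 min compound preincubation, 50 min activation, room temperature · Technique – Rh110 fluorescence intensity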
UCH37 DUB inh – inhibitors of human UCH37 deubiquitinase, primary screen, biochemical, Ub-AMC cleavage, fluorescence | 0.33% of 330,000 active | AID 588478, 2011 | purified proteasome/UCH37 | inhibition, % (concentration not given with the values) | Ubiquitin carboxyl-terminal hydrolase isozyme L5 (Homo sapiens), Q9Y5K5;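 active = mean inhibition over replicate wells above about 20%, limit read from the data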
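Assay system: Proteasome-bound UCH37. Buffer or medium: pH 7.4 Tris-HCl (50 mM) with ovalbumin, ATP-MgCl2, DTT. Incubation: 30 min preincubation with enzyme, 25 min cleavage at room temperature. Measured by: fluorescence, ex 355 nm, em 460 nm. Read-out basis: percent inhibition. Control set: wells without proteasome as full block, compound-free enzyme plus substrate as uninhibited.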
PAD4 confirm – human PAD4 inhibitors, confirmation, biochemical, fluorescence polarization | shares compounds with PAD4 inh | inhibition, % at 6.36 µM | recombinant PAD4, RCA probe fluorescence polarization | 28% of 1,200 active;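 active = mean inhibition across replicates above the hit cutoff set by the earlier primary screen, cut at about 15% in these data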;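 note: inhibitors block active-site labeling by the probe so polarization falls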
Hits are given with their value; n = inactive; x = no result shown.

SMILES | PAD4 inh | GSTO1 inh | Fh CTSL1 inh | PP5 primary | Apaf1 inhib | UCH37 DUB inh | PAD4 confirm
Nc1ccc(N2CCN(CCCCN3C(=O)C4CCCN4C3=O)CC2)cc1 (configuration not stated) | 65 | n | n | n | n | n | n
Cc1cc(N)ccc1-n1c(C)ccc1C | 90 | 82 | n | n | n | n | n
O=C(NN=Cc1ccco1)c1cc(-c2ccc(Cl)cc2)n[nH]1 | x | x | x | x | x | n | x
CC(=NNC(=O)c1c(Cl)c(C)nn1C)c1ccc(NC(=O)C2CCC2)cc1 | x | x | x | x | x | n | x
C=CCn1c(NC)cc(=O)n(C)c1=O | 20 | n | n | n | n | n | n
Cc1ccccc1-n1nnnc1Sc1nnnn1-c1ccccc1 | 19 | n | n | n | n | n | n
COc1ccccc1N1CCN(C(=O)c2cn(Cc3ccccc3)nc2-c2cccnc2)CC1 | n | x | x | n | n | n | x
CC(=NNC(=O)c1nnn(-c2nonc2N)c1CN1CCOCC1)c1ccc(CC(C)C)cc1 | x | x | x | x | x | n | x
CC1=C(C)C(=O)C(N2CCOCC2)=CC1=O | x | x | x | x | x | n | x
Oc1ccccc1C=Nc1cccc2ccccc12 | n | n | n | n | n | n | x
COc1ccc(OCCCC(=O)N2CCN(S(=O)(=O)c3cccc(F)c3)CC2)cc1 | 33 | n | n | n | n | n | n
Cc1cc(C(=O)NN=Cc2ccc(-c3cccc(Cl)c3)o2)n[nH]1 | x | x | x | x | x | n | x
COCCNC(=O)CC(=O)NN=Cc1cccc(C(=O)OC)c1 | x | x | x | x | x | n | x
N#Cc1cc(-c2ccccc2)[nH]c1-c1nccc2ccccc12 | 22 | n | n | n | n | n | n
CCN1CCN(c2nc3ccccc3nc2C(C#N)S(=O)(=O)c2ccc(C)cc2)CC1 (configuration not stated) | n | n | n | n | n | n | x
CC(OC(=O)c1nc(Cl)ccc1Cl)C(=O)NC1CCCCC1C (configuration not stated) | 25 | x | x | n | n | x | n
CCCSc1ccc(-c2nn(-c3ccccc3)cc2/C=C(/C#N)C(=O)NCCCOC)cc1 | n | n | n | n | n | n | x
CC1CC(=NNC(=O)c2ccc([N+](=O)[O-])cc2)CC(C)(C)C1 (configuration not stated) | x | x | x | x | x | n | x
COc1ccccc1N1C(=O)c2ccc(C(=O)Nc3cccc(C(C)=O)c3)cc2C1=O | 37 | n | n | n | n | n | 34
ON=Cc1ccc2noc(-c3ccc(Cl)cc3)c2c1 | x | x | x | x | x | n | x
O=C(O)c1ccc(S(=O)(=O)c2ccc3c(c2)C(=O)N(c2ccc(O)cc2)C3=O)cc1 | 62 | n | n | n | n | n | n
Cc1ccc(S(=O)(=O)N2CCN(C(=O)Cc3ccccc3)CC2)cc1C | 22 | x | x | n | n | n | n
Cc1cc(C(C)(C)C)ccc1OCC(=O)NN=Cc1c(C)n(C)n(-c2ccccc2)c1=O | x | x | x | x | x | n | x
COCCCn1c(=S)[nH]c2c(sc3ccccc32)c1=O | 18 | n | n | n | n | n | n
N=c1oc2ccccc2cc1C(=O)NN=Cc1ccccc1 | x | x | x | x | x | n | x
CSc1ccc(C=NNC(=O)CNc2cccc3ccccc23)cc1 | x | x | x | x | x | n | x
CN(C)CCCNc1cn[nH]c(=O)c1Cl | 60 | n | n | n | n | n | n
CN(C)c1cccc(C(=O)NN=Cc2ccoc2)c1 | x | x | x | x | x | n | x
CCOC(=O)/C(C#N)=C/C=C1\C=Cc2ccccc2N1CC | 87 | n | n | n | n | n | 19
O=C(OCn1ncc(Br)c(Br)c1=O)c1ccccc1Cl | 34 | 37 | n | n | n | n | 32
